We go through one compound from ChEMBL document CHEMBL3864175, “Sulfonamides as Selective NaV1.7 Inhibitors: Optimizing Potency and Pharmacokinetics to Enable in Vivo Target Engagement” (ACS Med Chem Lett, 2016).

Series [1] can be described thus: Volume of distribution at steady state in rat at 0.5 mg/kg, iv by LC-MS/MS analysis. Particulars: in vivo, read-out: Vdss. In kind it is ADME, organism-based. A digest of the protocol: (§1)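 Male rats, n = 2 per group, dosed intravenously at 0.5 mg/kg as a solution in 100% DMSO. Unbound clearance is derived from total clearance.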
Series [2] is described as follows: Drug uptake in plasma of po dosed histamine induced C57BL/6 mouse model of scratching pretreated for 120 mins followed by histamine-challenge measured after 30 mins. It is filed as ADME, organism-based. Particulars: in vivo, 0.5 h. A digest of the protocol:
(§2)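 Male C57BL/6 mice dosed orally 120 min before intradermal histamine. Scratching bouts counted over 30 min and compared with vehicle by one-way ANOVA with Dunnett's test. Total and unbound plasma levels taken 30 min after histamine.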

The nature of series [3]: Drug excretion in bile duct cannulated Sprague-Dawley rat bile assessed as parent compound at 1 mg/kg, iv administered through catheter measured up to 24 hrs by LC-MS/MS analysis. In kind it is ADME, organism-based. Particulars: read-out: Drug excretion.
Series [4] can be described thus: Clearance in rat at 0.5 mg/kg, iv by LC-MS/MS analysis. It is filed as ADME, organism-based. Particulars: in vivo. A digest of the protocol:
as §1

The test system of series [5] is Mus musculus. The series can be described thus: Toxicity in C57BL/6 mouse assessed as reduction in locomotor activity at 5 to 60 mg/kg, po measured after 4 hrs by open field movement assay. It is filed as organism-based. The conditions noted are these: in vivo.
Series [6] is described as follows: Unbound plasma concentration in histamine induced C57BL/6 mouse model of scratching at 60 mg/kg, po pretreated for 120 mins followed by histamine-challenge measured after 30 mins. The conditions noted are these: in vivo, 0.5 h. In kind it is ADME, organism-based. A digest of the protocol: as §2
A short description of series [7]: Selectivity index, ratio of IC50 for human Nav1.5 expressed in HEK293 cells to IC50 for human Nav 1.7 expressed in HEK293 cells.
A short description of series [8]: Ratio of drug level in brain to plasma in C57BL/6 mouse. In kind it is ADME. The conditions noted are these: read-out: BPR.
Series [9] is described as follows: Drug excretion in bile duct cannulated Sprague-Dawley rat feces assessed as parent compound at 1 mg/kg, iv administered through catheter measured up to 24 hrs by LC-MS/MS analysis. In kind it is ADME, organism-based. The conditions noted are these: faeces, read-out: Drug excretion.
Series [10] concerns the target Sodium channel protein type 5 subunit alpha (Homo sapiens, UniProt Q14524). The series can be described thus: Inhibition of human Nav1.5 expressed in HEK293 cells assessed as inhibition of sodium current at holding potential of -125 mV measured for 3 to 5 mins by whole cell voltage clamp method. In kind it is cell-based.
Series [11] concerns the target Sodium channel protein type 4 subunit alpha (Homo sapiens, UniProt P35499). The series can be described thus: Inhibition of 20% inactivated human Nav1.4 expressed in HEK293 cells assessed as inhibition of peak inward current by whole cell patch clamp method. It is filed as cell-based. (In patch-clamp work, channel activity is measured electrically.)
In series [12] the target is Sodium channel protein type 9 subunit alpha (Mus musculus, UniProt Q62205). The series can be described thus: Inhibition of 20% inactivated Nav1.7 in C57BL/6 mouse DRG neurons assessed as inhibition of sodium currents in presence of TTX by whole cell patch clamp assay. A digest of the protocol: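 Electrophysiology of TTX-sensitive sodium channels recorded from the cell bodies of sensory neurons freshly dissociated from mouse dorsal root ganglia.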
Sodium channel protein type 9 subunit alpha (Mus musculus, UniProt Q62205), sequence (Q62205 whole entry): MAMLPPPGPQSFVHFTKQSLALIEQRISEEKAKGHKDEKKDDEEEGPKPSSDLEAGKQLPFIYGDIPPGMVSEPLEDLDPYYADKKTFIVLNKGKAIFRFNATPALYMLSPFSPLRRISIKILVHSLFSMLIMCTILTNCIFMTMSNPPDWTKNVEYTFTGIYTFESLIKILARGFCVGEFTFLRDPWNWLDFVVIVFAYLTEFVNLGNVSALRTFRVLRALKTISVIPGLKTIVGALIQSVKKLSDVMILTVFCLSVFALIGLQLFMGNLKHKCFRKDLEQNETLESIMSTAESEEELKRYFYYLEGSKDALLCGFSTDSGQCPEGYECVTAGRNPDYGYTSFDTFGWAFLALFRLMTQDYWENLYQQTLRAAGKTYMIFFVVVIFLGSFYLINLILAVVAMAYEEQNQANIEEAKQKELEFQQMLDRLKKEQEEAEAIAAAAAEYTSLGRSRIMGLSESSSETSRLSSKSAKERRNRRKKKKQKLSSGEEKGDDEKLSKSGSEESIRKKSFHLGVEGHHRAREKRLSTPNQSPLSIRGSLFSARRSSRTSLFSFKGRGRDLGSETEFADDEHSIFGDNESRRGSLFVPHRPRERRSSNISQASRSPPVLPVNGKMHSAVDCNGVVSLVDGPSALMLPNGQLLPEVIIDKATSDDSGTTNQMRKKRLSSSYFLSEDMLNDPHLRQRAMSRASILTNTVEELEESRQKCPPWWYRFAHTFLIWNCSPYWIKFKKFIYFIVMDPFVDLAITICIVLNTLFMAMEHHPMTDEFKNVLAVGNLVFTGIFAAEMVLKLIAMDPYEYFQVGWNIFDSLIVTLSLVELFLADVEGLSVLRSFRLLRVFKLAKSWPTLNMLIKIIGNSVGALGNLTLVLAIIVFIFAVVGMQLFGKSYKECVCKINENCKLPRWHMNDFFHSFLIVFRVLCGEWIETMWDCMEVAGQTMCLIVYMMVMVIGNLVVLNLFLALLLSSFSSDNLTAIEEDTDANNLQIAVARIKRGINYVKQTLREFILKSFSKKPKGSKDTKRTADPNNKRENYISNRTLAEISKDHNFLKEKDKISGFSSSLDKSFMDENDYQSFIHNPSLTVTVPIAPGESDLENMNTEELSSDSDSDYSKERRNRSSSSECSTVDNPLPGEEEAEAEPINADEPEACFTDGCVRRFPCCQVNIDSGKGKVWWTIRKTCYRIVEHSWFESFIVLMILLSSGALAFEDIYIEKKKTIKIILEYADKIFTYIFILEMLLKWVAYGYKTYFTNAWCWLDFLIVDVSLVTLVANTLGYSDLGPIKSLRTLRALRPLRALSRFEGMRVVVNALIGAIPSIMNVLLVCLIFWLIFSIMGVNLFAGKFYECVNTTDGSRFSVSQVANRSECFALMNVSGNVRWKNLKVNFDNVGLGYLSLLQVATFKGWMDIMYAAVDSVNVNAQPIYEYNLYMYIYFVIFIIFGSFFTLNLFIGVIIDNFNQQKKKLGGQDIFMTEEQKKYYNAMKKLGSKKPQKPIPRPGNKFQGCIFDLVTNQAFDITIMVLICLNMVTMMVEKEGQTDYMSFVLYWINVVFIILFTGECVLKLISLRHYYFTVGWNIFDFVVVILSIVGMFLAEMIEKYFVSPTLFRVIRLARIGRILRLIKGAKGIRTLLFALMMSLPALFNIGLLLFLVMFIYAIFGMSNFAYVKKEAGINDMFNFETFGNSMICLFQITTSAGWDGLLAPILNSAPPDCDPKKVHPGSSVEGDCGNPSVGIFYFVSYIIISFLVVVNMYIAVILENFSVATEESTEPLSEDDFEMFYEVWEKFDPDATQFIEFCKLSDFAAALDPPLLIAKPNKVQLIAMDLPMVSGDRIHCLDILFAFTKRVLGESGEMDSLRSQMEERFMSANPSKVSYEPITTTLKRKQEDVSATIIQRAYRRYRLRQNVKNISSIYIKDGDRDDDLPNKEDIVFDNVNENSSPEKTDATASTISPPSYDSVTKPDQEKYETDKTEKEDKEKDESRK

Series [13] is described as follows: Oral bioavailability in dog at 1.7 mg/kg by LC-MS/MS analysis. It is filed as ADME, organism-based, Canis lupus familiaris. Particulars: in vivo. A digest of the protocol: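 Dogs given a 1.7 mg/kg oral dose as a solution in 30% HPBCD/70% water/KOH at pH = 10; plasma parameters derived from this oral dosing, with the iv dose at 0.5 mg/kg in the same vehicle.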

Series [14] in a line: Apparent permeability in MDCK cells. It is filed as ADME, cell-based, Canis lupus familiaris. Particulars: dog. A digest of the protocol:
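Apparent permeability measured in parental MDCK cells.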

The nature of series [15]: Total plasma concentration in histamine induced C57BL/6 mouse model of scratching at 60 mg/kg, po pretreated for 120 mins followed by histamine-challenge measured after 30 mins. It is filed as ADME, organism-based. A digest of the protocol: as §2
Series [16] addresses Sodium channel protein type 9 subunit alpha (Rattus norvegicus, UniProt O08562). Briefly: Inhibition of 20% inactivated rat Nav1.7 expressed in HEK293T cells assessed as inhibition of sodium current measured for 3 to 5 mins by whole cell voltage clamp method. In kind it is cell-based, HEK-293T.
Series [17] can be described thus: Tmax in rat at 10 mg/kg, po by LC-MS/MS analysis. Particulars: in vivo. In kind it is ADME, organism-based. A digest of the protocol:
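Rats dosed orally at 10 mg/kg as a solution in 30% HPBCD/70% water, brought to pH 10 with KOH.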

Series [18] in a line: Volume of distribution at steady state in dog at 0.5 mg/kg, iv by LC-MS/MS analysis. It is filed as ADME, organism-based, Canis lupus familiaris. Particulars: in vivo. A digest of the protocol:
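Dogs dosed intravenously at 0.5 mg/kg in 30% HPBCD/70% water, brought to pH 10 with KOH.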

Sodium channel protein type 5 subunit alpha, sequence (Q14524 whole entry): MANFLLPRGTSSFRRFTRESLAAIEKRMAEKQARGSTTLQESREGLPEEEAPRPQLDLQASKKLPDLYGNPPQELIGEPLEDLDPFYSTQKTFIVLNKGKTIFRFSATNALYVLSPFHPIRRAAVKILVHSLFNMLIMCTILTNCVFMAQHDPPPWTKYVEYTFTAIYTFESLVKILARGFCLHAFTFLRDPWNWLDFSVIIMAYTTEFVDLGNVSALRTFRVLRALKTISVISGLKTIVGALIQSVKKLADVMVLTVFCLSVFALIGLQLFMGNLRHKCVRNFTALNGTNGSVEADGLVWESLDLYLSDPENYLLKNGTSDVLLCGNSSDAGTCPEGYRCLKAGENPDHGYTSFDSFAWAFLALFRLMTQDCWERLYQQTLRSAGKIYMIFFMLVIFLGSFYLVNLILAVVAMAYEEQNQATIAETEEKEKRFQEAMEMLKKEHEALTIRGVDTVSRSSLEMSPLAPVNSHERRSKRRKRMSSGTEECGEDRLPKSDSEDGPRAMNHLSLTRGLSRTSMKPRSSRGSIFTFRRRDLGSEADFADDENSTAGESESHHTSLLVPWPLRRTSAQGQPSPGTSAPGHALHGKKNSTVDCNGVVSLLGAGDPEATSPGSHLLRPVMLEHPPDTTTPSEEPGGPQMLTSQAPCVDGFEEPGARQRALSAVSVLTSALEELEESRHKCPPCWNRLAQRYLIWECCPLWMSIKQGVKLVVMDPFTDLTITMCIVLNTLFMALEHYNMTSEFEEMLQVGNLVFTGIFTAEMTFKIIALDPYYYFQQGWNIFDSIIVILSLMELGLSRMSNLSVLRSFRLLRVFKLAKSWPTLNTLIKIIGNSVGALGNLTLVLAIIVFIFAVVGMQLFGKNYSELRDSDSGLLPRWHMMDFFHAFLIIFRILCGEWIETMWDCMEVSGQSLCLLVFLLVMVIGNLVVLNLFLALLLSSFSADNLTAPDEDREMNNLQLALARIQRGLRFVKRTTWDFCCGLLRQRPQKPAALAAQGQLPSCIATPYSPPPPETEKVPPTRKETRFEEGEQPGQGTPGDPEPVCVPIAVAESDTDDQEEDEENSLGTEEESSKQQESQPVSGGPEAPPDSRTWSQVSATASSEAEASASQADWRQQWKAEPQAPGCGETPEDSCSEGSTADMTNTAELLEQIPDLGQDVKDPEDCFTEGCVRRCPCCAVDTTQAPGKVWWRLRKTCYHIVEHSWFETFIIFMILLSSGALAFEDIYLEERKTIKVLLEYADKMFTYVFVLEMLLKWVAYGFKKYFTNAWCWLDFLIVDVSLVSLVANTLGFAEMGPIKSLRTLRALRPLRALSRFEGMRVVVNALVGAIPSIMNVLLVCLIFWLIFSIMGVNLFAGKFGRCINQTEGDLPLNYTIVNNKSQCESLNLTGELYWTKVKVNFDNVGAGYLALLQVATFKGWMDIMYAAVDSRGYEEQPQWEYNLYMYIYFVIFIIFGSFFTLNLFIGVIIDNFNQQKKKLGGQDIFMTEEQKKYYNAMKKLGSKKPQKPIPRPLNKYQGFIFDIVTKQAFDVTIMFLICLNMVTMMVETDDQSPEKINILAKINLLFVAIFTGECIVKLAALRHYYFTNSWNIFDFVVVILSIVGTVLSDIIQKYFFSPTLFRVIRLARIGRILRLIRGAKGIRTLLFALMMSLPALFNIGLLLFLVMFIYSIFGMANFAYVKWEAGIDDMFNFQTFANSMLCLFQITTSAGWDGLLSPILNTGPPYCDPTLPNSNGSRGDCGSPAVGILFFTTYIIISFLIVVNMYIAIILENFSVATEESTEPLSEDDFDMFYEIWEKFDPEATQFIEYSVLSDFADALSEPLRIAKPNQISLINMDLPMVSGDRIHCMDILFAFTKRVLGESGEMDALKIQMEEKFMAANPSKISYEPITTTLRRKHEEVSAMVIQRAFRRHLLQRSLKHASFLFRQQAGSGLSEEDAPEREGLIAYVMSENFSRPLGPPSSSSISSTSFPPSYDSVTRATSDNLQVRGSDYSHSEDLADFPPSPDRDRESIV

Usually clearance stands for the rate of elimination divided by the concentration. The term IC50 denotes the point on the concentration scale where inhibition reaches its midpoint. As a reminder, the bioavailability is dose-corrected exposure relative to a reference, in per cent. A lower bioavailability goes with poor availability. For orientation: Papp means the rate of passage across a membrane or cell layer, normalised by area and donor concentration. A word on the Tmax: it is the time from dosing to the highest level. Consider `COc1cc(C(F)(F)F)ccc1-c1ncnc2cc(S(=O)(=O)Nc3nccs3)ccc12`, for which the Vd in series [1] is 1.5 L; in [18], 0.31 L/kg. Further, in series [2], the Drug uptake entry was “Dose-dependent effect”. The values for the dose excreted at 24 h in series [3] and in series [9] were 4.7% and 0.6%, respectively. Further, the clearance in series [4] was 9 mL/min/kg. For the same compound, the Activity entry in series [5] was “Non-Toxic”. Also, in series [6], the “Cp(f)” value is 5.1 µM. In addition, the “Ratio IC50” value in [7] is reported as greater than 100. Moreover, the Kp in series [8] turned out to be 0.008. Further, the IC50 was greater than 30 µM in series [10], 17 µM in series [11], 0.13 µM in series [12] and 3.5 µM in [16]. The same compound showed a bioavailability in [13] of 53%. Besides, the Papp in series [14] was found to be 31 ×10⁻⁶ cm/s. In addition, the concentration at 0.5 h in series [15] was found to be 150 µM. Also, the time of peak concentration (Tmax) in series [17] came to 1.7 h.
